Assay outcomes deposited in PubChem by Johns Hopkins Ion Channel Center.
Kir21 inh = inhibitors of mouse Kir2.1 inward-rectifier potassium channel. Inward rectifier potassium channel 2 (Mus musculus), P35561. HEK293-Kir2.1, FluxOR thallium flux fluorescence; stronger effect = lower value. B-score at 10 µM. 310,000 tested, 0.85% active. AID 1672, 2009;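 active = fluorescence ratio B-score at or below minus 3 SD of library scores, with starting-brightness B-score within 2 SD, cut at about -4.2 in these data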;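 note: channel flux triggered by added potassium and thallium sulfate stimulus; B-score of peak minus minimum fluorescence over baseline after thallium stimulus; more negative B-score means stronger Kir2.1 block with less thallium influx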
KCNK9 inh = KCNK9 potassium channel inhibitors, primary screen, HEK293 cells, thallium flux. 310,000 tested, 1.2% active. Potassium channel subfamily K member 9 (Homo sapiens), Q9NPC2. FluxOR thallium flux fluorescence; stronger effect = lower value. B-score at 10 µM;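 active = ratio B-score over 3 SD below the library mean, with starting fluorescence within 5 SD of its mean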;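 note: negative B-score means less thallium flux so channel inhibition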
Target sequence (Q9NPC2 whole entry, looked up): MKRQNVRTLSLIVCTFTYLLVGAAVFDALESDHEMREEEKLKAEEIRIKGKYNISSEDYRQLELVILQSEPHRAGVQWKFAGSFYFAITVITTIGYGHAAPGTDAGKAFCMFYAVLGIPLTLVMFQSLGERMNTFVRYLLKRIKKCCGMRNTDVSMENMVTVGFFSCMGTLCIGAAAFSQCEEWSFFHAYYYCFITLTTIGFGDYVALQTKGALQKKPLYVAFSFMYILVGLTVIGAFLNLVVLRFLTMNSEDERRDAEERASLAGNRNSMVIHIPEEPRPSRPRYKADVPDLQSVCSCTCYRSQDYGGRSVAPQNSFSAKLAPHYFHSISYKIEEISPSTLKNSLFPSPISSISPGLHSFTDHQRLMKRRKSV
KCNQ1 pot = potentiators or activators of KCNQ1 channel, primary screen, cell-based, thallium flux, high-throughput. 310,000 tested, 0.35% active. AID 2648, 2010. CHO-K1 KCNQ1, thallium flux FluxOR fluorescence; stronger effect = higher value. B-score at 10 µM. Potassium voltage-gated channel subfamily KQT member 1 (Homo sapiens), P51787;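 active = fluorescence ratio B-score, a plate-corrected score, at least three library SD, with initial intensity B-score within 5 SD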
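System: CHO-K1 cells stably expressing KCNQ1 / Medium: assay buffer for compound exposure, DMSO matched across wells / Reagent: thallium- and potassium-containing depolarizing buffer / Compound: one concentration, matched DMSO / Incubation: 20 min compound pretreatment at room temperature / Measured by: kinetic FluxOR fluorescence, 10 s baseline plus 110 s post-stimulus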
KCNQ1 inh = inhibitors of human KCNQ1 channel, primary screen, cell-based, thallium flux, high-throughput; Potassium voltage-gated channel subfamily KQT member 1 (Homo sapiens), P51787; CHO-K1 KCNQ1, FluxOR thallium flux fluorescence; stronger effect = higher value; B-score at 10 µM; 310,000 tested, 1.3% active; AID 2642, 2010;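 active = compounds whose thallium flux B-score, printed positive for inhibition, exceeds three library SD while starting fluorescence stays within three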;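 note: channel opened by potassium depolarization with thallium stimulus after 20 min compound exposure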
hERG rescue = hERG rescue from dofetilide block, primary screen, cell-based, CHO-hERG, FluxOR thallium flux, dofetilide IC70; AID 1511, 2009; activation (rescue from dofetilide block), less the hit threshold, % at 10 µM; dofetilide IC70 present; Voltage-gated inwardly rectifying potassium channel KCNH2 (Homo sapiens), Q12809; 310,000 tested, 0.51% active;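 active = activation above the mean of controls blocked by dofetilide plus 5 SD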;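 note: thallium influx through hERG after potassium depolarization seen as dye fluorescence rise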
KCNK3 block = human KCNK3 channel inhibitors, primary screen, CHO cells, FluxOR thallium flux, B-score | B-score at 10 µM | Potassium channel subfamily K member 3 (Homo sapiens), O14649 | AID 602410, 2012 | FluxOR fluorescence; stronger effect = lower value | 340,000 tested, 0.84% active;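 active = B-score under library mean minus 4 SD, starting fluorescence ratio at most library mean plus 5 SD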;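 note: more negative B-score means stronger inhibition of thallium flux through KCNK3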
Numbers stand for hits; - = inactive; . = no result shown. Most compounds without a hit are left out; they make up all but 3.8% or so of the library.

SMILES	Kir21 inh	KCNK9 inh	KCNQ1 pot	KCNQ1 inh	hERG rescue	KCNK3 block
COc1ccc(Nc2nc(N3CCOCC3)nc(N3CCOCC3)n2)cc1Cl	-	-	-	-	-	-
CCN(CC(=O)NCCc1ccc(S(N)(=O)=O)cc1)Cc1nc2ccccc2c(=O)[nH]1	-	-	-	-	4.8	-
CC(=O)c1ccc(N2CCN(S(=O)(=O)c3csc(C(N)=O)c3)CC2)cc1	-	-	-	-	-	-
COc1ccc(CNC(=O)C(=O)NCCCn2ccnc2)cc1	-	-	-	-	-	-
CCCc1ccc(-c2ccc(C(=O)O)cc2)nc1	-	-	-	-	5.9	-
COc1ccc(Br)cc1C(=O)NC(=S)Nc1c(C)n(C)n(-c2ccccc2)c1=O	-	-	-	-	4.8	-
COc1ccc(NS(=O)(=O)c2cccc3nsnc23)cc1OC	-	-	-	-	-	-
Cc1ccc(N2CCN(C(=O)Nc3cccc([N+](=O)[O-])c3)CC2C)cc1 (stereo not drawn)	-	-	-	6	-	-
COc1ccc(Cl)cc1N(C)C(=O)CCNC(=O)Cn1cnc2ccccc2c1=O	-	-	-	-	5.0	-
Cc1c(C(=O)N2CCOCC2)sc(NC(=O)CCl)c1C#N	-	-	-	-	-	-
COc1ccccc1/C=C/C(=O)N1CCN(S(=O)(=O)c2cc(C)ccc2C)CC1	.	.	.	.	.	-8.78
CN1N=C(C(=O)N2CCN(c3ccc([N+](=O)[O-])cc3)CC2)CCC1=O	-	-	-	-	-	-
O=C(CCNC(=O)c1ccccc1Cl)NC1=NCCS1	-	-	-	-	-	-
CN(c1ccccc1)S(=O)(=O)c1cccc(NC(=O)CSc2nccc(=O)[nH]2)c1	.	.	.	.	.	-9.8
COc1ccc(Cc2nnc(SCC(=O)Nc3ccc(N4CCOCC4)cc3)o2)cc1	-	-	-	-	-	-
CC(C)(C)c1cc(CCC(=O)NN)cc(C(C)(C)C)c1O	-	-	-	-	-	-
CCOC(=O)CSC1=C(C#N)C(c2ccc(Cl)cc2)CC(=O)N1 (stereo not drawn)	-8.8	-	-	-	-	-
CC(Oc1ccc2c(c1)oc(=O)c1ccccc12)C(=O)NCCN1CCOCC1 (stereo not drawn)	-	-	-	-	-	-
Cc1cc(C)cc(NC(=O)c2cc(C)n(Cc3cccs3)c2C)c1	-	-	-	-	-	-
CCC1CN(C(=O)NCc2ccccc2)c2ccccc2O1 (stereo not drawn)	-	-	-	-	-	-
CC1(C)CC(c2nc(-c3ccc([N+](=O)[O-])cc3)cs2)CCO1 (stereo not drawn)	-	-	-	7	-	-
Cc1cccc(NC(=S)NNC(=O)c2csc3c2CCCC3)c1	-	-	-	-	-	-
CN1CC=C2C(C#N)=C(N)C(C#N)(C#N)C(c3cccc(Cl)c3Cl)C2C1 (stereo not drawn)	-	-	-	6	-	-
CCN(CC(=O)Nc1cc(Cl)ccc1C)c1ncnc2sc(C)c(C)c12	-	-6.6	-	-	-	-
COc1cc(OC)cc(C(=O)NNC(=O)CN2C(=O)NC(C)(c3ccc(C)cc3)C2=O)c1 (stereo not drawn)	-	-	-	-	-	-
SMILES	Kir21 inh	KCNK9 inh	KCNQ1 pot	KCNQ1 inh	hERG rescue	KCNK3 block
O=C(Nc1ccccc1)c1ccc2nc(-c3ccco3)c(-c3ccco3)nc2c1	-	-	-	-	-	-
Cc1ccc(CSc2nnc(-c3ccc4c(c3)OCO4)o2)cc1	-	-	-	-	-	-
CC(C)(C)C(=O)NCCCc1nc2ccccc2n1CCCOc1ccc(Cl)cc1	-	-7.32	-	-	-	-
CCOc1ccc(N2C(=O)Nc3ccc(Br)cc3C2(O)C(=O)NCCN(C)C)cc1 (stereo not drawn)	-	-	-	-	-	-
COc1cccc(OCC(=O)Nc2cc(Cl)ccc2Oc2ccccc2)c1	-	-	-	-	-	-
CC1CC(C)(C)CC2(C1)NC(=O)N(CC(=O)Nc1cc(C(F)(F)F)ccc1N1CCCCC1)C2=O (stereo not drawn)	.	.	.	.	.	-
CCCCCNC(=O)c1ccc2c(=O)[nH]c3c(C(=O)NCC4CCCO4)sc(=S)n3c2c1 (stereo not drawn)	-	-	-	-	-	-
Cc1ccc2c(CC(=O)OC(C)C(=O)Nc3ncc(Cl)cc3Cl)coc2c1 (stereo not drawn)	-4.5	-	-	-	-	-
O=C(C1CCN(S(=O)(=O)c2ccc(Cl)cc2)CC1)N1CCC1	-	-	-	-	-	-
O=[N+]([O-])c1ccc2nc(-c3ccc(Cl)cc3)[nH]c2c1	-	-	-	6	-	-
Cc1cc(C)n2nc(CNS(=O)(=O)c3ccc(F)c(C)c3)nc2n1	-	-	-	-	-	-
CCN1C(=O)/C(=C/c2ccc(N3CCCC3)cc2)NC1=S	-	-	-	12	-	-
Cc1ccccc1OC(C)C(=O)NCCC1=CCCCC1 (stereo not drawn)	-8.9	-	-	-	-	-
CC(NC(=S)NCCc1ccccc1)C(c1cccs1)N1CCN(Cc2ccccc2)CC1 (stereo not drawn)	-	-	-	6	-	-
CC(NC(=O)CCN1C(=O)c2ccccc2C1=O)c1ccccc1 (stereo not drawn)	-	-	-	-	-	-
CCOc1ccc2[nH]c(=O)c(CN(Cc3ccco3)C(CC)c3nnnn3Cc3ccccc3)cc2c1 (stereo not drawn)	-	-	-	8	-	-
Cc1ccc2cc(C)c(SCC(=O)NCC3CCCO3)nc2c1 (stereo not drawn)	-4.31	-	-	-	-	-
O=C(CSc1ccc(-c2ccccc2)nn1)N1CCCCC1	-	-	-	-	40	-
O=C(COC(=O)c1ccncc1)Nc1cccc2ccccc12	.	.	.	.	.	-8.8
CC(C)=CCc1c2c(c3occ(-c4ccc(O)cc4)c(=O)c3c1O)C=CC(C)(C)O2	-	-	-	-	-	-
COc1cccc(OC)c1OCc1cc(C2C3CCCC=C3C(C#N)=C(N)C2(C#N)C#N)c(C)cc1C (stereo not drawn)	-	-	-	7	-	-
CCOC(CCn1ccc(O)c(Cc2ccc(Cl)cc2)c1=O)OCC	-	-	-	-	-	-
CCC(C)NC(=O)c1[nH]c(C)c(C(=O)OC)c1C (stereo not drawn)	-	-	-	-	-	-
